Activity calls are given as the source filed them. The rule behind the calls is not given here.
How the values were obtained:
Mus musculus [1] = assay: Anticonvulsant activity in Swiss Albino mouse at 300 mg/kg, ip after 0.5 hr by MES test; type: functional, organism-based; design: dose 300 mg/kg
Method in brief: (§1)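 Mice (Swiss, 20-25 g) given i.p. doses of 30, 100 and 300 mg/kg under ADD program protocols, three per group, examined at 0.5 and 4 h in MES, scPTZ, scSTY or scPIC seizure tests. Value is the minimum dose protecting half or more of the mice.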

Mus musculus [2] = assay: Anticonvulsant activity in Swiss Albino mouse at 300 mg/kg, ip after 4 hrs by MES test; type: functional, organism-based; design: dose 300 mg/kg; method in brief: as §1
Mus musculus [3] = assay: Anticonvulsant activity in Swiss Albino mouse at 300 mg/kg, ip after 0.5 hr by scPTZ test; type: functional, organism-based; design: dose 300 mg/kg; method in brief: as §1
Mus musculus [4] = assay: Anticonvulsant activity in Swiss Albino mouse at 300 mg/kg, ip after 0.5 hr by scSTY test; type: functional, organism-based; design: dose 300 mg/kg; method in brief: as §1
Mus musculus [5] = assay: Anticonvulsant activity in Swiss Albino mouse at 300 mg/kg, ip after 4 hrs by scSTY test; type: functional, organism-based; design: dose 300 mg/kg; method in brief: as §1
Mus musculus [6] = assay: Anticonvulsant activity in Swiss Albino mouse at 100 mg/kg, ip after 0.5 hr by scPIC test; type: functional, organism-based; design: dose 100 mg/kg; method in brief: as §1
Mus musculus [7] = assay: Anticonvulsant activity in Swiss Albino mouse at 100 mg/kg, ip after 4 hrs by scPIC test; type: functional, organism-based; design: dose 100 mg/kg; method in brief: as §1
Mus musculus [8] = assay: Neurotoxicity in Swiss Albino mouse at 300 mg/kg, ip after 0.5 hr by rotarod test; type: functional, organism-based; design: dose 300 mg/kg
Method in brief: (§2)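 Swiss mice (20-25 g) are trained on an accelerating rotorod (10 rpm, 3.2 cm rod), then injected i.p. at 30, 100 or 300 mg/kg, with three per group. Neurotoxicity means failure to keep equilibrium for at least 1 min in each of three trials, checked at 0.5 and 4 h. The value reported is the minimum dose affecting half or more of the mice.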

Mus musculus [9] = assay: Neurotoxicity in Swiss Albino mouse at 300 mg/kg, ip after 4 hrs by rotarod test; type: functional, organism-based; design: dose 300 mg/kg; method in brief: as §2
Mus musculus [10] = assay: Analgesic activity in Swiss Albino mouse assessed as number of acetic acid-induced writhing per 30 min after 100 mg/kg, ip; type: functional; settings: route intraperitoneal
Method in brief: (§3)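 Mice in groups of six dosed i.p. at 100 mg/kg, controls receiving 30% v/v PEG 400 in water. Writhing induced by i.p. 0.1 mL of 3% v/v acetic acid 1 h after drug. Writhes (abdominal stretch with at least one hind limb extended) counted over 30 min; % inhibition calculated. Mean ± SEM, Student's t test.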

Mus musculus [11] = assay: Analgesic activity in Swiss Albino mouse assessed as inhibition of acetic acid-induced writhing responses at 100 mg/kg, ip; type: functional; settings: route intraperitoneal; method in brief: as §3
Rattus norvegicus [12] = assay: Anti-dynamic allodynia effect in Sprague-Dawley rat SNL model assessed as latency to paw withdrawal 100 mg/kg, ip after 0.5 hr; type: functional; settings: route intraperitoneal
Method in brief: (§4)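 Left L5 spinal nerve ligation rats, tested preoperatively and 9 days postoperatively, then given 100 mg/kg i.p. (vehicle 30% v/v PEG 400 in water). After 10 min acclimatization, plantar surface of affected paw stroked mildly with a cotton-bud; paw lift response recorded. n = 4; retested 0.5-2.5 h post-dose.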

Rattus norvegicus [13] = assay: Anti-dynamic allodynia effect in Sprague-Dawley rat SNL model assessed as latency to paw withdrawal 100 mg/kg, ip after 1 hr; type: functional; settings: route intraperitoneal; method in brief: as §4
Rattus norvegicus [14] = assay: Anti-dynamic allodynia effect in Sprague-Dawley rat SNL model assessed as latency to paw withdrawal 100 mg/kg, ip after 1.5 hrs; type: functional; settings: route intraperitoneal; method in brief: as §4
Rattus norvegicus [15] = assay: Anti-dynamic allodynia effect in Sprague-Dawley rat SNL model assessed as latency to paw withdrawal 100 mg/kg, ip after 2 hrs; type: functional; settings: route intraperitoneal; method in brief: as §4
Rattus norvegicus [16] = assay: Anti-dynamic allodynia effect in Sprague-Dawley rat SNL model assessed as latency to paw withdrawal 100 mg/kg, ip after 2.5 hrs; type: functional; settings: route intraperitoneal; method in brief: as §4
Rattus norvegicus [17] = assay: Antihyperalgesic effects in Sprague-Dawley rat CCI model assessed as duration of paw withdrawal at 100 mg/kg, ip after 0.5 hr; type: functional; settings: route intraperitoneal
Rattus norvegicus [18] = assay: Antihyperalgesic effects in Sprague-Dawley rat CCI model assessed as duration of paw withdrawal at 100 mg/kg, ip after 1 hr; type: functional; settings: route intraperitoneal
Rattus norvegicus [19] = assay: Antihyperalgesic effects in Sprague-Dawley rat CCI model assessed as duration of paw withdrawal at 100 mg/kg, ip after 1.5 hrs; type: functional; settings: route intraperitoneal
Rattus norvegicus [20] = assay: Antihyperalgesic effects in Sprague-Dawley rat CCI model assessed as duration of paw withdrawal at 100 mg/kg, ip after 2 hrs; type: functional; settings: route intraperitoneal
Rattus norvegicus [21] = assay: Antihyperalgesic effects in Sprague-Dawley rat CCI model assessed as duration of paw withdrawal at 100 mg/kg, ip after 2.5 hrs; type: functional; settings: route intraperitoneal
Rattus norvegicus [22] = assay: Effect on spontaneous pain in Sprague-Dawley rat SNL model assessed as duration of paw withdrawal at 100 mg/kg, ip after 0.5 hr; type: functional; settings: route intraperitoneal
Method in brief: (§5)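 Rats underwent left L5 spinal nerve ligation (Kim and Chung) under i.p. pentobarbital (65 mg/kg). Spontaneous pain is recorded for 5 min after 10 min acclimatization, as cumulative duration the ipsilateral paw is lifted, excluding locomotor lifts. Dosing is 100 mg/kg i.p. in 30% v/v PEG 400/water, with testing at 0.5–2.5 h. Four rats, mean ± SEM versus predrug, one-way ANOVA with Bonferroni.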

Rattus norvegicus [23] = assay: Effect on spontaneous pain in Sprague-Dawley rat SNL model assessed as duration of paw withdrawal at 100 mg/kg, ip after 1 hr; type: functional; settings: route intraperitoneal; method in brief: as §5
Rattus norvegicus [24] = assay: Effect on spontaneous pain in Sprague-Dawley rat SNL model assessed as duration of paw withdrawal at 100 mg/kg, ip after 1.5 hrs; type: functional; settings: route intraperitoneal; method in brief: as §5
Rattus norvegicus [25] = assay: Effect on spontaneous pain in Sprague-Dawley rat SNL model assessed as duration of paw withdrawal at 100 mg/kg, ip after 2 hrs; type: functional; settings: route intraperitoneal; method in brief: as §5
Rattus norvegicus [26] = assay: Effect on spontaneous pain in Sprague-Dawley rat SNL model assessed as duration of paw withdrawal at 100 mg/kg, ip after 2.5 hrs; type: functional; settings: route intraperitoneal; method in brief: as §5
Rattus norvegicus [27] = assay: Antihyperalgesic effects in Sprague-Dawley rat SNL model assessed as duration of paw withdrawal at 100 mg/kg, ip after 0.5 hr, ip; type: functional; settings: route intraperitoneal
Method in brief: (§6)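 L5 SNL rats (n = 4), dosed 100 mg/kg i.p. (vehicle 30% v/v PEG 400 in water). Pin-prick to midplantar ipsilateral left hindpaw; withdrawal duration, mean of three responses; ≥2 s defined abnormal. Mean ± SEM; one-way ANOVA with Bonferroni versus predrug.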

Rattus norvegicus [28] = assay: Antihyperalgesic effects in Sprague-Dawley rat SNL model assessed as duration of paw withdrawal at 100 mg/kg, ip after 1 hr, ip; type: functional; settings: route intraperitoneal; method in brief: as §6
Rattus norvegicus [29] = assay: Antihyperalgesic effects in Sprague-Dawley rat SNL model assessed as duration of paw withdrawal at 100 mg/kg, ip after 1.5 hrs, ip; type: functional; settings: route intraperitoneal; method in brief: as §6
Rattus norvegicus [30] = assay: Antihyperalgesic effects in Sprague-Dawley rat SNL model assessed as duration of paw withdrawal at 100 mg/kg, ip after 2 hrs, ip; type: functional; settings: route intraperitoneal; method in brief: as §6
Rattus norvegicus [31] = assay: Antihyperalgesic effects in Sprague-Dawley rat SNL model assessed as duration of paw withdrawal at 100 mg/kg, ip after 2.5 hrs, ip; type: functional; settings: route intraperitoneal; method in brief: as §6
Rattus norvegicus [32] = species: Rattus norvegicus; assay: Anti-dynamic allodynic effect in Sprague-Dawley rat CCI model assessed as latency to paw withdrawal after 0.5 hr; type: functional
Method in brief: (§7)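 Rats with sciatic nerve chronic constriction injury (pentobarbital 65 mg/kg i.p. anaesthesia), baseline and day 9 testing, then drug per randomization table. After 10 min acclimatization, affected plantar surface stroked mildly with a cotton-bud; paw lift recorded. n = 4; retested 0.5-2.5 h post-dose.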

Rattus norvegicus [33] = species: Rattus norvegicus; assay: Anti-dynamic allodynic effect in Sprague-Dawley rat CCI model assessed as latency to paw withdrawal after 1 hr; type: functional; method in brief: as §7
Rattus norvegicus [34] = species: Rattus norvegicus; assay: Anti-dynamic allodynic effect in Sprague-Dawley rat CCI model assessed as latency to paw withdrawal after 1.5 hr; type: functional; method in brief: as §7
Rattus norvegicus [35] = species: Rattus norvegicus; assay: Anti-dynamic allodynic effect in Sprague-Dawley rat CCI model assessed as latency to paw withdrawal after 2 hr; type: functional; method in brief: as §7
Rattus norvegicus [36] = species: Rattus norvegicus; assay: Anti-dynamic allodynic effect in Sprague-Dawley rat CCI model assessed as latency to paw withdrawal after 2.5 hr; type: functional; method in brief: as §7

## O=C(O)CCCNC(=O)N/N=C/c1ccc(Cl)cc1
Mus musculus [1]
  Activity: inactive
Mus musculus [2]
  Activity: inactive
Mus musculus [3]
  Activity: inactive
Mus musculus [4]
  Activity: Active
Mus musculus [5]
  Activity: Active
Mus musculus [6]
  Activity: Active
Mus musculus [7]
  Activity: Active
Mus musculus [8]
  Activity: inactive
Mus musculus [9]
  Activity: inactive
Mus musculus [10]
  Activity: 59.3
Mus musculus [11]
  inhibition in vivo at 100 mg/kg: 68%
Rattus norvegicus [12]
  Activity: 4.5 s
Rattus norvegicus [13]
  Activity: 4.2 s
Rattus norvegicus [14]
  Activity: 11.3 s
Rattus norvegicus [15]
  Activity: 0.8 s
Rattus norvegicus [16]
  Activity: 0.35 s
Rattus norvegicus [17]
  Activity: 7.9 s
Rattus norvegicus [18]
  Activity: 7.8 s
Rattus norvegicus [19]
  Activity: 4.4 s
Rattus norvegicus [20]
  Activity: 4.2 s
Rattus norvegicus [21]
  Activity: 7.2 s
Rattus norvegicus [22]
  Activity: 33.1 s
Rattus norvegicus [23]
  Activity: 14 s
Rattus norvegicus [24]
  Activity: 12.7 s
Rattus norvegicus [25]
  Activity: 11.2 s
Rattus norvegicus [26]
  Activity: 15.9 s
Rattus norvegicus [27]
  Activity: 24.6 s
Rattus norvegicus [28]
  Activity: 17.3 s
Rattus norvegicus [29]
  Activity: 12.3 s
Rattus norvegicus [30]
  Activity: 5.6 s
Rattus norvegicus [31]
  Activity: 17.9 s
Rattus norvegicus [32]
  Activity: 14.9 s
Rattus norvegicus [33]
  Activity: 3.5 s
Rattus norvegicus [34]
  Activity: 1.1 s
Rattus norvegicus [35]
  Activity: 14.5 s
Rattus norvegicus [36]
  Activity: 13 s
